From ChEMBL document CHEMBL3351550, “Synthesis and antiangiogenic activity of 6-amido-2,4,5-trimethylpyridin-3-ols” (2014)

What was measured:
[1] = test system: Chorioallantoic membrane; assay: Antiangiogenic activity in chicken chorioallantoic membrane assessed as inhibition of VEGF-induced blood vessel formation at 0.01 nmol/CAM treated 30 mins after VEGF addition measured after 3 days relative to control; format: functional, cell membranes; settings: Gallus gallus
Method in brief: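 Chick embryo CAM; angiogenesis induced with VEGF (20 ng/CAM) before compound. Compound stock diluted in PBS to 1.0 μM, 10 μL applied to a disk on the CAM, giving 0.01 nmol/CAM. Read-out is the number of new blood vessel branch points in the area under the disk, compared against VEGF-treated CAMs.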

[2] = test system: A549; assay: Antitumor activity in human A549 cells inoculated with chicken chorioallantoic membrane assessed as inhibition of tumor weight at 0.1 pmol/CAM after 5 days; format: functional
Method in brief: (§1)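 A549 cells (2×10^6 cells/CAM) in Matrigel inoculated onto chick CAM and treated once with compound at implantation. The tumor mass grown on the CAM was excised and weighed, and inhibition is relative to untreated controls, means ± S.E.M., at least six embryos.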

[3] = test system: A549; assay: Antitumor activity in human A549 cells inoculated with chicken chorioallantoic membrane assessed as inhibition of tumor weight at 0.01 pmol/CAM after 5 days; format: functional; method in brief: as §1
[4] = test system: A549; assay: Antitumor activity in human A549 cells inoculated with chicken chorioallantoic membrane assessed as inhibition of tumor weight at 1 pmol/CAM after 5 days; format: functional; method in brief: as §1
[5] = test system: Chorioallantoic membrane; assay: Antiangiogenic activity in chicken chorioallantoic membrane assessed as inhibition of VEGF-induced blood vessel formation treated 30 mins after VEGF addition measured after 3 days; format: functional, cell membranes; settings: Gallus gallus
Method in brief: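 VEGF (20 ng/CAM)-induced angiogenesis on chick embryo CAM, with compound applied afterwards on a disk. New vessel branch points under the disk were counted at several doses, mean ± SEM, n at least six. ID50 taken from dose-response curves.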

[6] = test system: A549; assay: Antitumor activity in human A549 cells inoculated with chicken chorioallantoic membrane assessed as inhibition of tumor weight at 0.001 pmol/CAM after 5 days; format: functional; method in brief: as §1
[7] = test system: Chorioallantoic membrane; assay: Antiangiogenic activity in human A549 cells inoculated with chicken chorioallantoic membrane assessed as inhibition of blood vessel branch points around tumor at 1 pmol/CAM after 5 days; format: functional, Gallus gallus
Method in brief: (§2)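 A549 human lung cancer cells (2×10^6 cells/CAM) in Matrigel implanted on top of the CAM, with compound given once at implantation. New vessel branch points around the tumor were counted as for the VEGF CAM assay. Inhibition is relative to untreated CAMs, mean ± S.E.M. of at least six embryos.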

[8] = test system: Chorioallantoic membrane; assay: Antiangiogenic activity in human A549 cells inoculated with chicken chorioallantoic membrane assessed as inhibition of blood vessel branch points around tumor at 0.1 pmol/CAM after 5 days; format: functional, Gallus gallus; method in brief: as §2
[9] = test system: Chorioallantoic membrane; assay: Antiangiogenic activity in human A549 cells inoculated with chicken chorioallantoic membrane assessed as inhibition of blood vessel branch points around tumor at 0.01 pmol/CAM after 5 days; format: functional, Gallus gallus; method in brief: as §2

**Q.** With `Cc1nc(NC(=O)CC(C)C)c(C)c(C)c1O` as the compound, how does the inhibition [1] read?
**A.** The inhibition was 75.6%.

**Q.** Which results are given for `CCCCCCCCCCCC(=O)Nc1nc(C)c(O)c(C)c1C`?
**A.** inhibition (INH) [2]: 31.3%; inhibition (INH) [3]: 26%; inhibition (INH) [4]: 38.2%; ID50 [5]: 14.9 fmol; inhibition [1]: 57.4%; inhibition (INH) [6]: 21.7%

**Q.** For `Cc1nc(NC(=O)C(C)(C)C)c(C)c(C)c1O`, which inhibition [1] is on record?
**A.** Its inhibition is 73.2%.

**Q.** `Cc1nc(NC(=O)c2cccs2)c(C)c(C)c1O` was tested. Which inhibition [1] did it give?
**A.** Its inhibition is 74.8%.

**Q.** How did the inhibition [1] turn out when `Cc1nc(NC(=O)c2cccc3ccccc23)c(C)c(C)c1O` was run?
**A.** The inhibition was 75.8%.

**Q.** Which “inhibition (INH)” value [2] does the source give for `Cc1nc(NC(=O)C2CCCC2)c(C)c(C)c1O` here?
**A.** Its value is 45.1%.

**Q.** And the “inhibition (INH)” value [3]?
**A.** The value was 24%.

**Q.** And the “inhibition (INH)” value [4]?
**A.** The value was 62.7%.

**Q.** What about the ID50 [5] of the same compound?
**A.** Its ID50 is 3.6 fmol.

**Q.** And the inhibition [1]?
**A.** Its inhibition is 81.8%.

**Q.** What about the “inhibition (INH)” value [6] of the same compound?
**A.** Its value is 13.2%.

**Q.** `CCCCCCCCCCCCCCCC(=O)Nc1nc(C)c(O)c(C)c1C` was tested. Which inhibition [1] did it give?
**A.** The inhibition was 59.9%.

**Q.** For `Cc1nc(NC(=O)CCc2ccccc2)c(C)c(C)c1O`, which inhibition [1] is on record?
**A.** The inhibition was 74.2%.

**Q.** Which results are given for `CC(=O)Nc1ccc(O)cc1`?
**A.** ID50 [5]: 397 fmol; inhibition [1]: 77.9%

**Q.** Which inhibition [1] does the source give for `Cc1nc(NC(=O)c2ccc(C(C)(C)C)cc2)c(C)c(C)c1O` here?
**A.** Its inhibition is 74.2%.

**Q.** Which inhibition [1] does the source give for `Cc1nc(NC(=O)c2ccccc2)c(C)c(C)c1O` here?
**A.** The inhibition was 77.3%.

**Q.** With `Cc1nc(NC(=O)c2ccc3c(c2)OCO3)c(C)c(C)c1O` as the compound, how does the inhibition [1] read?
**A.** The inhibition was 64.8%.

**Q.** With `CCCCCCCC(=O)Nc1nc(C)c(O)c(C)c1C` as the compound, how does the inhibition [1] read?
**A.** Its inhibition is 74.7%.

**Q.** How did the inhibition [1] turn out when `Cc1nc(NC(=O)C2CCCCC2)c(C)c(C)c1O` was run?
**A.** Its inhibition is 76.3%.

**Q.** For `CCN(CC)CCNC(=O)c1c(C)[nH]c(/C=C2\C(=O)Nc3ccc(F)cc32)c1C`, which ID50 [5] is on record?
**A.** Its ID50 is 380 fmol.

**Q.** What about the inhibition [1] of the same compound?
**A.** The inhibition was 88.8%.

**Q.** Which “inhibition (INH)” value [2] does the source give for `CC(=O)Nc1nc(C)c(O)c(C)c1C` here?
**A.** The value was 37.9%.

**Q.** What about the “inhibition (INH)” value [3] of the same compound?
**A.** The value was 34.2%.

**Q.** And the “inhibition (INH)” value [4]?
**A.** Its value is 47.7%.

**Q.** What about the ID50 [5] of the same compound?
**A.** The ID50 was 8.7 fmol.

**Q.** What about the inhibition [1] of the same compound?
**A.** Its inhibition is 84.8%.

**Q.** What about the “inhibition (INH)” value [6] of the same compound?
**A.** Its value is 20.3%.

**Q.** Which inhibition [1] does the source give for `Cc1nc(NC(=O)c2ccc(F)cc2)c(C)c(C)c1O` here?
**A.** Its inhibition is 75.3%.

**Q.** For `Cc1nc(NC(=O)C(C)C)c(C)c(C)c1O`, which inhibition [1] is on record?
**A.** The inhibition was 53.2%.

**Q.** With `COc1ccc(C(=O)Nc2nc(C)c(O)c(C)c2C)cc1` as the compound, how does the inhibition [1] read?
**A.** Its inhibition is 69.7%.

**Q.** How did the inhibition [1] turn out when `Cc1nc(NC(=O)Cc2ccccc2)c(C)c(C)c1O` was run?
**A.** The inhibition was 69.6%.

**Q.** With `Cc1nc(NC(=O)CCCCl)c(C)c(C)c1O` as the compound, how does the inhibition [1] read?
**A.** The inhibition was 70.2%.

**Q.** Which “inhibition (INH)” value [2] does the source give for `CN(C)c1ccc(/C=C2\C(=O)Nc3ccccc32)cc1` here?
**A.** The value was 23.4%.

**Q.** And the “inhibition (INH)” value [3]?
**A.** Its value is 16.2%.

**Q.** What about the “inhibition (INH)” value [4] of the same compound?
**A.** Its value is 26.8%.

**Q.** And the “inhibition (INH)” value [7]?
**A.** The value was 36.2%.

**Q.** And the ID50 [5]?
**A.** Its ID50 is 39.7 fmol.

**Q.** What about the inhibition [1] of the same compound?
**A.** The inhibition was 78%.

**Q.** And the “inhibition (INH)” value [8]?
**A.** Its value is 25.1%.

**Q.** What about the “inhibition (INH)” value [9] of the same compound?
**A.** Its value is 20.8%.
